In brackets after ≈: the same amount, converted by molar mass. Activity calls are given as the source filed them. The calls are words filed in the database; no cut-off is given here.

Test [1] has as its system Staphylococcus aureus. Description: Decrease in PSMbeta1 levels in Staphylococcus aureus USA300 at subinhibitory concentration after 24 hrs by RP-HPLC/ESI-MS. In kind it is functional, organism-based. An outline of the steps:
(§1)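 Antibiotic was added at inoculation (1:100 from preculture) into tryptic soy broth, with an antibiotic-free control, and shaken at 200 rpm for 24 h. Sub-inhibitory levels started at 1/10 of published MICs and were adjusted to give minimal growth effect, with growth tracked by OD600. PSMs in culture filtrates were quantified in triplicate by RP-HPLC/ESI-MS and reported as mean ± SD.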

Test [2] relates to Staphylococcus aureus. Description: Decrease in PSMbeta1 levels in Staphylococcus aureus Sanger 252 at subinhibitory concentrations after 24 hrs by RP-HPLC/ESI- MS. In kind it is functional, organism-based. An outline of the steps:
as §1

Test [3] relates to Staphylococcus aureus. The test is described as follows: Decrease in delta toxin levels in Staphylococcus aureus USA300 at subinhibitory concentrations after 24 hrs by RP-HPLC/ESI- MS. In kind it is functional, organism-based. An outline of the steps:
(§2)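 Antibiotic at a subinhibitory concentration was added at inoculation (1:100 from precultures) into 1 ml tryptic soy broth and shaken 24 h at 200 rpm. Peptides in culture filtrates were quantified by RP-HPLC/ESI-MS in triplicate. Each concentration started at 1/10 of the published MIC and was adjusted to give minimal growth effect, judged by OD600.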

The subject of test [4] is Staphylococcus aureus. The test is described as follows: Decrease in delta toxin levels in Staphylococcus aureus Sanger 252 at subinhibitory concentrations after 24 hrs by RP-HPLC/ESI- MS. It counts as functional, organism-based. An outline of the steps:
as §2

Test [5] has as its system Staphylococcus aureus. The test is described as follows: Antimicrobial activity against community-associated methicillin-resistant Staphylococcus aureus USA300. In kind it is functional.
Test [6] concerns Staphylococcus aureus. The test is described as follows: Antimicrobial activity against community-associated methicillin-resistant Staphylococcus aureus Sanger 252. It counts as functional.
Test [7] addresses T1, Accessory gene regulator protein A (Staphylococcus aureus) (UniProt P0A0I7).
T1 sequence (whole entry): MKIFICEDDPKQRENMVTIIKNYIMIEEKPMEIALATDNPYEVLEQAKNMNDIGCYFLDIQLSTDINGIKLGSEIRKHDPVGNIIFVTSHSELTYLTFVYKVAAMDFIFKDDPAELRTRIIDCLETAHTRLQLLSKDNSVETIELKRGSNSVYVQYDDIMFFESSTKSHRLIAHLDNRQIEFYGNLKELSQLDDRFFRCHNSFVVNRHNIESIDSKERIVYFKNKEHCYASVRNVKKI
Description: Activity of Quorum sensing agr in community-associated methicillin-resistant Staphylococcus aureus USA300 assessed as PSMbeta expression after 8 hrs by qRT-PCR. An outline of the steps:
(§3)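 LAC (USA300) was grown 8 h in shaken 125-ml flasks with antibiotic at a subinhibitory concentration. psmα and psmβ transcripts were quantified by qRT-PCR, with gyrB transcript as control, in parallel with RNAIII as the agr read-out. Run in triplicate; means ± SD.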

Test [8] concerns Staphylococcus aureus. The test is described as follows: Increase in PSMalpha levels in Staphylococcus aureus USA300 at subinhibitory concentrations after 24 hrs by RP-HPLC/ESI- MS. In kind it is functional, organism-based. In outline: as §1
The target of test [9] is T1, Accessory gene regulator protein A (Staphylococcus aureus). Description: Activity of Quorum sensing agr in community-associated methicillin-resistant Staphylococcus aureus USA300 assessed as PSMalpha expression after 8 hrs by qRT-PCR. In outline: as §3
Test [10] has as its system Staphylococcus aureus. Description: Decrease in PSMalpha levels in Staphylococcus aureus USA300 at subinhibitory concentration after 24 hrs by RP-HPLC/ESI-MS. It counts as functional, organism-based. In outline:
as §2

Test [11] relates to Staphylococcus aureus. Description: Decrease in PSMalpha levels in Staphylococcus aureus Sanger 252 at subinhibitory concentrations after 24 hrs by RP-HPLC/ESI- MS. In kind it is functional, organism-based. An outline of the steps: as §1
For test [12], the system named is Staphylococcus aureus. The test is described as follows: Increase in PSMalpha levels in Staphylococcus aureus Sanger 252 at subinhibitory concentrations after 24 hrs by RP-HPLC/ESI- MS. It counts as functional, organism-based. In outline: as §2

For the compound `CN[C@H](CC(C)C)C(=O)N[C@H]1C(=O)N[C@@H](CC(N)=O)C(=O)N[C@H]2C(=O)N[C@H]3C(=O)N[C@H](C(=O)N[C@H](C(=O)O)c4cc(O)cc(O)c4-c4cc3ccc4O)[C@H](O)c3ccc(c(Cl)c3)Oc3cc2cc(c3O[C@@H]2O[C@H](CO)[C@@H](O)[C@H](O)[C@H]2O[C@H]2C[C@](C)(N)[C@H](O)[C@H](C)O2)Oc2ccc(cc2Cl)[C@H]1O`, the result in the test with Staphylococcus aureus [1] and with Staphylococcus aureus [2] was Active. The outcome in the test on Staphylococcus aureus [3] and in the test on Staphylococcus aureus [4] was inactive.
Regarding `O=C(O)c1cn(C2CC2)c2cc(N3CCNCC3)c(F)cc2c1=O` [CIPROFLOXACIN], the result in the test with Staphylococcus aureus [1] and in the test with Staphylococcus aureus [2] was Active. The figures for the MIC against Staphylococcus aureus [5] and against Staphylococcus aureus [6] were 2 µg/mL (≈ 6.04 µM) and more than 16 µg/mL, respectively. The outcome in the test on Staphylococcus aureus [3] and with Staphylococcus aureus [4] was inactive.
As to `CCC[C@@H]1C[C@@H](C(=O)N[C@@H]([C@H]2O[C@H](SC)[C@H](O)[C@@H](O)[C@H]2O)[C@H](C)Cl)N(C)C1` [CLINDAMYCIN], the outcome (in the test on Staphylococcus aureus [1]; in test [7]; with Staphylococcus aureus [8]; in test [9]; in the test with Staphylococcus aureus [2]) was Active. Moreover, the MIC against Staphylococcus aureus [5] was 0.12 µg/mL (≈ 0.282 µM); with Staphylococcus aureus [6], more than 4 µg/mL. The outcome in the test with Staphylococcus aureus [3] and in the test with Staphylococcus aureus [4] was inactive.
Consider `CC[C@H]1OC(=O)[C@H](C)[C@@H](O[C@H]2C[C@@](C)(OC)[C@@H](O)[C@H](C)O2)[C@H](C)[C@@H](O[C@@H]2O[C@H](C)C[C@H](N(C)C)[C@H]2O)[C@](C)(O)C[C@@H](C)C(=O)[C@H](C)[C@@H](O)[C@]1(C)O` [ERYTHROMYCIN], for which the outcome in the test with Staphylococcus aureus [1], in the test with Staphylococcus aureus [8] and in the test with Staphylococcus aureus [2] was Active. The MIC against Staphylococcus aureus [5] and against Staphylococcus aureus [6] was more than 8 µg/mL in each case. The result in the test with Staphylococcus aureus [3] and in the test with Staphylococcus aureus [4] was inactive.
For `CC(=O)NC[C@H]1CN(c2ccc(N3CCOCC3)c(F)c2)C(=O)O1` [LINEZOLID], the result in the test with Staphylococcus aureus [1], with Staphylococcus aureus [8] and in the test on Staphylococcus aureus [2] was Active. Besides, the outcome with Staphylococcus aureus [3] and in the test on Staphylococcus aureus [4] was inactive. The lowest concentration to inhibit growth in the test with Staphylococcus aureus [6] (MIC) was 1 µg/mL (≈ 2.96 µM).
Turning to `C/C(=C\C(=O)OCCCCCCCCC(=O)O)C[C@@H]1OC[C@H](C[C@@H]2O[C@H]2[C@@H](C)[C@H](C)O)[C@@H](O)[C@H]1O` [MUPIROCIN], the result with Staphylococcus aureus [1], in the test with Staphylococcus aureus [2], in the test with Staphylococcus aureus [4] and in the test with Staphylococcus aureus [11] was Active. Moreover, the MIC against Staphylococcus aureus [5] came out at 0.12 µg/mL (≈ 0.24 µM); against Staphylococcus aureus [6] it was 0.25 µg/mL (≈ 0.499 µM). Moreover, the outcome in the test with Staphylococcus aureus [10] and in the test on Staphylococcus aureus [3] was inactive.
As to `Cc1onc(-c2ccccc2)c1C(=O)N[C@@H]1C(=O)N2[C@@H]1SC(C)(C)[C@@H]2C(=O)O` [OXACILLIN], the outcome in the test with Staphylococcus aureus [1], in the test with Staphylococcus aureus [10], with Staphylococcus aureus [2] and in the test with Staphylococcus aureus [3] was Active. The outcome (in test [7]; in the test with Staphylococcus aureus [12]; in test [9]; in the test with Staphylococcus aureus [4]) was inactive. Further, the minimal inhibitory concentration (MIC) against Staphylococcus aureus [5] and in the test with Staphylococcus aureus [6] was more than 16 µg/mL throughout.
As for `CO[C@H]1/C=C/O[C@@]2(C)Oc3c(C)c(O)c4c(O)c(c(/C=N/N5CCN(C)CC5)c(O)c4c3C2=O)NC(=O)/C(C)=C\C=C\[C@H](C)[C@H](O)[C@@H](C)[C@@H](O)[C@@H](C)[C@H](OC(C)=O)[C@@H]1C` [RIFAMPIN], the result in the test with Staphylococcus aureus [1] and with Staphylococcus aureus [2] was Active. The MIC in the test on Staphylococcus aureus [5] and in the test on Staphylococcus aureus [6] was 0.004 µg/mL (≈ 0.00486 µM) each time. Moreover, the outcome with Staphylococcus aureus [3] and in the test with Staphylococcus aureus [4] was inactive.
Turning to `Cc1cc(NS(=O)(=O)c2ccc(N)cc2)no1` [SULFAMETHOXAZOLE], the MIC against Staphylococcus aureus [5] and against Staphylococcus aureus [6] was 4.75 µg/mL (≈ 18.8 µM) in each case.
`CN(C)[C@@H]1C(O)=C(C(N)=O)C(=O)[C@@]2(O)C(O)=C3C(=O)c4c(O)cccc4[C@@](C)(O)[C@H]3C[C@@H]12` [TETRACYCLINE]: the outcome (in the test with Staphylococcus aureus [1]; in test [7]; in the test with Staphylococcus aureus [8]; in test [9]; in the test with Staphylococcus aureus [2]) was Active. The MIC with Staphylococcus aureus [5] and against Staphylococcus aureus [6] was 1 µg/mL (≈ 2.25 µM) throughout. Further, the outcome in the test with Staphylococcus aureus [3] and in the test with Staphylococcus aureus [4] was inactive.
Turning to `COc1cc(Cc2cnc(N)nc2N)cc(OC)c1OC` [TRIMETHOPRIM], the MIC against Staphylococcus aureus [5] and in the test on Staphylococcus aureus [6] was 0.25 µg/mL (≈ 0.861 µM) throughout.

For the origin of these results see ChEMBL document CHEMBL1671748, “Subinhibitory concentrations of protein synthesis-inhibiting antibiotics promote increased expression of the agr virulence regulator and production of phenol-soluble modulin cytolysins in community-associated methicillin-resistant Staphylococcus aureus” (2010).
